For one assay, the system named is Jurkat. Description: Inhibition of Calcium release in jurkat cells. The assay is classed as functional, cell-based. The following applies: Homo sapiens. Put shortly:
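Jurkat cells loaded with Fluo-3, washed in HBSS with 1 mM CaCl₂, 1 mM MgCl₂, 10 mM HEPES, 2 mM probenecid, 1% FBS, pH 7.4. Final 3 × 10⁵ cells/mL. Compound added for 15 min at room temperature, then anti-CD3 (clone X35, final 0.25 µg/mL). FLIPR fluorescence followed for 13 min. Peak minus baseline plotted against concentration gives EC₅₀. Mean of two or more experiments in duplicate ± SD.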

Assay [1] concerns the target Tyrosine-protein kinase Lck (Homo sapiens, UniProt P06239). Description: Inhibition of p56 Lck tyrosine kinase.
For a further assay, the species on record is Homo sapiens. Description: Inhibition of IL-2 production in human whole blood. It counts as functional.
The nature of another assay: tissue or blood. It counts as functional, tissue-based. To be noted: Homo sapiens.

This is an account of results in ChEMBL document CHEMBL1136753, “Optimization of 2-phenylaminoimidazo[4,5-h]isoquinolin-9-ones: orally active inhibitors of lck kinase” (J Med Chem, 2003).

Tyrosine-protein kinase Lck, sequence (P06239 whole entry): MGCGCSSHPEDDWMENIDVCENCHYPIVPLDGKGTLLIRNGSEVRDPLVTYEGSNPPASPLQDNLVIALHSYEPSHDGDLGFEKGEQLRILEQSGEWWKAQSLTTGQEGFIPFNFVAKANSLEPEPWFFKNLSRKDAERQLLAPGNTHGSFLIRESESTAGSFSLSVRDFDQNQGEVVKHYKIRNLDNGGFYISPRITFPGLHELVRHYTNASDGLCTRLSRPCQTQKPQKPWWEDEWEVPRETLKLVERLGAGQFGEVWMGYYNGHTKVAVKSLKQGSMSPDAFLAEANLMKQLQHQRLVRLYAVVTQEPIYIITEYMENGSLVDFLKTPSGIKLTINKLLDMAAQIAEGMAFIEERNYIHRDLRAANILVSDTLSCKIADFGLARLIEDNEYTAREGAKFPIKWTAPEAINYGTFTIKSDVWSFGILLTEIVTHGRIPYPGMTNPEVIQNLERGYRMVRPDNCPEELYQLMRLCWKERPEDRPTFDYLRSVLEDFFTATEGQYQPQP

Turning to `Cc1nc(O)c2c(ccc3[nH]c(Nc4c(Cl)cccc4Cl)nc32)c1C`, in the assay with Jurkat, the EC50 (commonly the concentration needed to bring the measured effect to its halfway point) came to 180 nM. Further, 110 nM corresponded to half-maximal inhibition in assay [1] (IC50).
As to `Cc1c(/C=C/CN)nc(O)c2c1ccc1nc(Nc3c(Cl)cccc3Cl)n(C)c12`, the EC50 in the assay filed under Homo sapiens amounted to 3300 nM; in the assay “tissue or blood”, 920 nM; with Jurkat it was 21 nM. In assay [1], the IC50 – broadly, the concentration at which inhibition is half-maximal – is 2 nM.
As for `CCc1nc(O)c2c(ccc3nc(Nc4c(Cl)cccc4Cl)n(C)c32)c1C`, in the assay on Jurkat, the EC50 stood at 80 nM. This compound also showed an IC50 in assay [1] of 780 nM.
For `Cc1nc(O)c2c(cc(CNCCO)c3nc(Nc4c(Cl)cccc4Cl)n(C)c32)c1C` the same measures were 120 nM and 26 nM.
As to `Cc1c(/C=C/CN2CCOCC2)nc(O)c2c1ccc1nc(Nc3c(Cl)cccc3Cl)n(C)c12`, the EC50 in the assay “tissue or blood” was found to be 170 nM; in the assay with Jurkat, 30 nM. This compound also gave an IC50 in assay [1] of 4 nM.
`Cc1nc(O)c2c(cc(-c3ccc(F)nc3F)c3nc(Nc4c(Cl)cccc4Cl)n(C)c32)c1C`: the EC50 in the assay with Jurkat was 370 nM. For the same compound, in assay [1], the IC50 was determined as 50 nM.
Turning to `Cc1nc(O)c2c(ccc3nc(Nc4c(Cl)cccc4Cl)n(C)c32)c1CC(=O)N1CCN(C)CC1`, in the assay on Jurkat, the EC50 was 1200 nM. Besides, the IC50 in assay [1] was 440 nM.
For `Cc1c(CO)nc(O)c2c1ccc1nc(Nc3c(Cl)cccc3Cl)n(C)c12` the same measures were 240 nM and 770 nM.
For `CCNC/C=C/c1nc(O)c2c(ccc3nc(Nc4c(Cl)cccc4Cl)n(C)c32)c1C` the same measures were 9 nM and 2 nM.
As for `C=Cc1nc(O)c2c(ccc3nc(Nc4c(Cl)cccc4Cl)n(C)c32)c1C`, the EC50 in the assay listed under Homo sapiens turned out to be 12000 nM; in “tissue or blood”, 900 nM; with Jurkat it was 20 nM. Further, the IC50 in assay [1] turned out to be 45 nM.
Regarding `CCNC(=O)Cc1c(C)nc(O)c2c1ccc1nc(Nc3c(Cl)cccc3Cl)n(C)c12`, in the assay on Jurkat, the EC50 was 600 nM. Also, the midpoint of inhibition in assay [1], the IC50, lay at 460 nM.
Compound `Cc1nc(O)c2c(ccc3c2nc(Nc2c(Cl)cccc2Cl)n3C)c1C` gave an IC50 in assay [1] greater than 2000 nM.
Consider `Cc1c(CNCc2ccccc2)nc(O)c2c1ccc1nc(Nc3c(Cl)cccc3Cl)n(C)c12`, for which the EC50 with Jurkat came out at 4200 nM. Moreover, the IC50 in assay [1] is 2000 nM.
`Cc1c(/C=C/CN(C)C)nc(O)c2c1ccc1nc(Nc3c(Cl)cccc3Cl)n(C)c12`: the EC50 in the assay listed under Homo sapiens came out at 680 nM; in the assay “tissue or blood”, 560 nM; in the assay on Jurkat, 10 nM. The IC50 in assay [1] was 3 nM.
As to `Cc1nc(O)c2c(ccc3nc(Nc4c(Cl)cccc4Cl)n(C)c32)c1CC(=O)N1CCOCC1`, the EC50 in the assay with Jurkat amounted to 660 nM. The same compound showed an IC50 in assay [1] of 120 nM.
For `Cc1nc(O)c2c(ccc3nc(Nc4c(Cl)cccc4Cl)n(C)c32)c1CCCN1CCOCC1` the same measures were 300 nM and 110 nM.
For `Cc1nc(O)c2c(ccc3nc(Nc4c(Cl)cccc4Cl)n(C)c32)c1CCN1CCOCC1` the same measures were 270 nM and 30 nM.
Consider `Cc1nc(O)c2c(ccc3nc(Nc4c(Cl)cccc4Cl)n(C)c32)c1CC(=O)N1CCCC1`, for which the EC50 in the assay with Jurkat turned out to be 270 nM. The compound also had an IC50 in assay [1] of 740 nM.
With `Cc1c(/C=C/CO)nc(O)c2c1ccc1nc(Nc3c(Cl)cccc3Cl)n(C)c12`, the EC50 in the assay filed under Homo sapiens turned out to be 3000 nM; in the assay with Jurkat, 8 nM.
On to `CCOC(=O)Cc1c(C)nc(O)c2c1ccc1nc(Nc3c(Cl)cccc3Cl)n(C)c12`, for which the EC50 with Jurkat came to 140 nM. This compound displayed an IC50 in assay [1] of 700 nM.
For `COC(=O)c1c(C)nc(O)c2c1ccc1nc(Nc3c(Cl)cccc3Cl)n(C)c12`, in that order: 90 nM and 87 nM.
In the case of `Cc1c(/C=C/CN(C)Cc2ccccc2)nc(O)c2c1ccc1nc(Nc3c(Cl)cccc3Cl)n(C)c12`, in the assay with Jurkat, the EC50 is 200 nM. In assay [1], this compound registered an IC50 of 10 nM.
For `COc1ccc(CNCc2cc3c(C)c(C)nc(O)c3c3c2nc(Nc2c(Cl)cccc2Cl)n3C)cc1`, in that order: 500 nM and 180 nM.
For `COC(=O)CCc1nc(O)c2c(ccc3nc(Nc4c(Cl)cccc4Cl)n(C)c32)c1C`, in that order: 230 nM and 360 nM.
For `Cc1nc(O)c2c(ccc3nc(Nc4c(Cl)cccc4Cl)n(C)c32)c1C`, the results for the EC50 in the assay listed under Homo sapiens and in the assay with Jurkat were 1100 nM and 130 nM, respectively. For the same compound, half-maximal inhibition in assay [1] (IC50) was put at 23 nM.
`Cc1nc(O)c2c(ccc3nc(Nc4c(Cl)cccc4Cl)n(C)c32)c1CCO`: the half-maximal effective concentration (EC50) in the assay on Jurkat was 90 nM. This compound registered an IC50 in assay [1] of 27 nM.
Turning to `Cc1c(/C=C/CN2CCCC2)nc(O)c2c1ccc1nc(Nc3c(Cl)cccc3Cl)n(C)c12`, the EC50 in the assay listed under Homo sapiens stood at 300 nM; in the assay “tissue or blood”, 150 nM; in the assay on Jurkat, 5 nM.
The compound `CCn1c(Nc2c(Cl)cccc2Cl)nc2ccc3c(C)c(C)nc(O)c3c21` yielded an IC50 in assay [1] greater than 2500 nM.
With `C=CC(O)c1nc(O)c2c(ccc3nc(Nc4c(Cl)cccc4Cl)n(C)c32)c1C` (stereo unspecified), the EC50 in the assay on Jurkat turned out to be 1300 nM. In addition, the midpoint of inhibition in assay [1], the IC50, lay at 570 nM.
For `COC(=O)/C=C/c1nc(O)c2c(ccc3nc(Nc4c(Cl)cccc4Cl)n(C)c32)c1C`, in that order: 70 nM and 86 nM.
As for `Cc1nc(O)c2c(ccc3nc(Nc4c(Cl)cccc4Cl)n(C)c32)c1CCC(=O)N1CCOCC1`, in the assay on Jurkat, the EC50 was 270 nM. In addition, the IC50 in assay [1] was 120 nM.
As for `Cc1c(C=O)nc(O)c2c1ccc1nc(Nc3c(Cl)cccc3Cl)n(C)c12`, the EC50 in the assay on Jurkat came out at 450 nM. This compound also registered an IC50 in assay [1] of 170 nM.
